Laboratory results taken from ChEMBL document CHEMBL1123986, “Oral absorption of cephalosporin antibiotics. 2. Expanded structure-activity relationships of 7-(arylacetamido)-3-substituted cephalosporins” (1988).
Converted amounts (≈) assume the structure as drawn.

Key:
[1] = Ratio of ED50 value evaluated in Staphylococcus aureus by po to sc administration; type: functional
Method in brief: (§1)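 Oral/subcutaneous effective-dose ratio. Both routes were dosed in random-sex ICR mice of 19–21 g at 1 and 5 h after an intraperitoneal challenge of 50–500 LD50 from a frozen organism pool. Each route used five 2-fold dilution levels with eight mice per level, and the po value was divided by the sc value.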

Salmonella typhi [2] = experiment: Minimum inhibitory concentration against Salmonella typhi; type: functional, Salmonella enterica subsp. enterica serovar Typhi; conditions: Salmonella enterica
[3] = Ratio of ED50 value evaluated in Streptococcus pyogenes by po to sc administration; type: functional; method in brief: as §1
[4] = Ratio of ED50 value evaluated in Streptococcus pneumoniae by po to sc administration; type: functional; method in brief: as §1
Mus musculus [5] = experiment: (§2) Effective dose administered subcutaneously (sc) to 19-21-g random sex ICR mice at 1 hr and 5 hr intervals after intraperitoneal administration of Streptococcus pneumoniae; type: functional
Method in brief: (§3)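 Mouse protection: random-sex ICR mice, 19–21 g, challenged intraperitoneally from a frozen organism pool giving 50–500 LD50 per challenge dose. Drug given sc or po at 1 and 5 h post-infection. Five 2-fold dilution levels per compound, eight mice per dilution.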

Mus musculus [6] = experiment: (§4) Effective dose administered orally (po) to 19-21-g random sex ICR mice at 1 hr and 5 hr intervals after intraperitoneal Staphylococcus aureus; type: functional; method in brief: as §3
Streptococcus pyogenes [7] = experiment: Minimum inhibitory concentration against Streptococcus pyogenes; type: functional
Method in brief: (§5)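 Agar dilution MIC in μg/mL. […] Organisms not run are marked not tested.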

Mus musculus [8] = experiment: (§6) Effective dose administered orally (po) to 19-21-g random sex ICR mice at 1 hr and 5 hr intervals after intraperitoneal Streptococcus pyogenes; type: functional; method in brief: as §3
Haemophilus influenzae [9] = experiment: (§7) Minimum inhibitory concentration against Haemophilus influenzae; type: functional; method in brief: as §5
Salmonella typhi [10] = experiment: Minimum inhibitory concentration by agar dilution method against Salmonella typhi; type: functional, Salmonella enterica subsp. enterica serovar Typhi; conditions: Salmonella enterica
Escherichia coli = experiment: Minimum inhibitory concentration against Escherichia coli; type: functional; method in brief: as §5
Staphylococcus aureus [11] = experiment: Efficacy against mouse infections caused by Staphylococcus aureus measured as Minimum inhibitory concentration
Staphylococcus aureus [12] = experiment: Minimum inhibitory concentration against Staphylococcus aureus; type: functional; method in brief: as §5
Mus musculus [13] = experiment: (§8) Effective dose administered subcutaneously (sc) to 19-21-g random sex ICR mice at 1 hr and 5 hr intervals after intraperitoneal administration of Streptococcus pyogenes; type: functional; method in brief: as §3
Streptococcus pneumoniae [14] = experiment: Efficacy against mouse infections caused by S. Pneumoniae measured as Minimum inhibitory concentration
Mus musculus [15] = experiment: (§9) Effective dose administered orally (po) to 19-21-g random sex ICR mice at 1 hr and 5 hr intervals after intraperitoneal administration of Streptococcus pneumoniae; type: functional; method in brief: as §3
Streptococcus pneumoniae [16] = experiment: Minimum inhibitory concentration against Streptococcus pneumoniae; type: functional; method in brief: as §5
Mus musculus [17] = experiment: (§10) Effective dose administered subcutaneously (sc) to 19-21-g random sex ICR mice at 1 hr and 5 hr intervals after intraperitoneal administration of Staphylococcus aureus; type: functional; method in brief: as §3
Haemophilus influenzae [18] = experiment: as §7; type: functional; method in brief: as §5; remark: listed apart in the source
Streptococcus pyogenes [19] = experiment: Efficacy against mouse infections caused by Streptococcus pyogenes measured as Minimum inhibitory concentration
Klebsiella pneumoniae [20] = experiment: Minimum inhibitory concentration against Klebsiella pneumoniae; type: functional; method in brief: as §5
Klebsiella aerogenes = experiment: Minimum inhibitory concentration against Enterobacter aerogenes; type: functional; method in brief: as §5
Klebsiella pneumoniae [21] = experiment: Minimum inhibitory concentration by agar dilution method against Klebsiella pneumoniae; type: functional; method in brief: as §5
Streptococcus pyogenes [22] = experiment: Efficacy against mouse infections caused by Streptococcus pyogenes measured as Minimum inhibitory concentration; type: functional
Streptococcus pneumoniae [23] = experiment: as §2; type: functional; method in brief: as §3
Staphylococcus aureus [24] = experiment: as §4; type: functional; method in brief: as §3
Streptococcus pyogenes [25] = experiment: as §6; type: functional; method in brief: as §3
Staphylococcus aureus [26] = experiment: Efficacy against mouse infections caused by Staphylococcus aureus measured as Minimum inhibitory concentration; type: functional
Streptococcus pneumoniae [27] = experiment: Efficacy against mouse infections caused by S. Pneumoniae measured as Minimum inhibitory concentration; type: functional
Streptococcus pyogenes [28] = experiment: as §8; type: functional; method in brief: as §3
Streptococcus pneumoniae [29] = experiment: as §9; type: functional; method in brief: as §3
Staphylococcus aureus [30] = experiment: as §10; type: functional; method in brief: as §3
Haemophilus influenzae [31] = experiment: Minimum inhibitory concentration by agar dilution method against Haemophilus influenzae (beta lactamase(-)); type: functional; method in brief: as §5
Mus musculus [32] = experiment: Effective dose administered orally (po) to 19-21-g random sex ICR mice at 1 hr and 5 hr intervals after intraperitoneal Streptococcus pneumoniae; type: functional; method in brief: as §3
Haemophilus influenzae [33] = experiment: Minimum inhibitory concentration by agar dilution method against (beta lactamase(+); type: functional; method in brief: as §5
Haemophilus influenzae [34] = experiment: Minimum inhibitory concentration by agar dilution method against Haemophilus influenzae (beta lactamase(-); type: functional; method in brief: as §5

Row | Compound | Ratio [1] | MIC (Salmonella typhi [2]) [µg/mL] | Ratio [3] | Ratio [4] | ED50 (Mus musculus [6]) [mg/kg] | MIC (Streptococcus pyogenes [7]) [µg/mL] | MIC (Haemophilus influenzae [9]) [µg/mL] | MIC (Escherichia coli) [µg/mL] | MIC (Staphylococcus aureus [12]) [µg/mL] | MIC (Streptococcus pneumoniae [14]) [µg/mL] | MIC (Streptococcus pneumoniae [16]) [µg/mL] | MIC (Klebsiella pneumoniae [20]) [µg/mL] | MIC (Klebsiella aerogenes) [µg/mL] | further results
1 | O=C(Cc1csc2ccccc12)N[C@@H]1C(=O)N2C(C(=O)O)=C(Cl)CS[C@H]12 | 2.4 | 128 (≈ 313 µM) | 1.4 | 2.4 | – | – | – | – | – | – | – | – | – | –
2 | O=C(CSc1cc(Cl)ccc1Cl)N[C@@H]1C(=O)N2C(C(=O)O)=C(Cl)CS[C@H]12 | 5.9 | – | 2.6 | – | 7.7 | < 0.008 | 1 (≈ 2.2 µM) | 32 (≈ 70.5 µM) | 0.03 (≈ 0.0661 µM) | 0.015 (≈ 0.0331 µM) | < 0.008 | 32 (≈ 70.5 µM) | > 128 | ED50 (Mus musculus [5]): 6.3 mg/kg; ED50 (Mus musculus [8]): 7.2 mg/kg; MIC (Salmonella typhi [10]): 64 µg/mL (≈ 141 µM); MIC (Staphylococcus aureus [11]): 0.03 µg/mL (≈ 0.0661 µM); ED50 (Mus musculus [13]): 2.8 mg/kg; ED50 (Mus musculus [15]): > 25 mg/kg; ED50 (Mus musculus [17]): 1.3 mg/kg; MIC (Haemophilus influenzae [18]): 1 µg/mL (≈ 2.2 µM); MIC (Streptococcus pyogenes [19]): 0.125 µg/mL (≈ 0.275 µM)
3 | COC1=C(C(=O)O)N2C(=O)[C@@H](NC(=O)Cc3csc4ccccc34)[C@H]2SC1 | 2 | > 128 | – | – | – | 0.25 (≈ 0.618 µM) | 0.5 (≈ 1.24 µM) | > 128 | 0.25 (≈ 0.618 µM) | – | 0.5 (≈ 1.24 µM) | – | > 128 | MIC (Klebsiella pneumoniae [21]): > 128 µg/mL; MIC (Streptococcus pyogenes [22]): 0.25 µg/mL (≈ 0.618 µM); ED50 (Streptococcus pneumoniae [23]): > 10 mg/kg; ED50 (Staphylococcus aureus [24]): 2.8 mg/kg; ED50 (Streptococcus pyogenes [25]): > 10 mg/kg; MIC (Staphylococcus aureus [26]): 0.5 µg/mL (≈ 1.24 µM); MIC (Streptococcus pneumoniae [27]): 0.5 µg/mL (≈ 1.24 µM); ED50 (Streptococcus pyogenes [28]): > 10 mg/kg; ED50 (Streptococcus pneumoniae [29]): > 10 mg/kg; ED50 (Staphylococcus aureus [30]): 1.4 mg/kg; MIC (Haemophilus influenzae [31]): 8 µg/mL (≈ 19.8 µM)
4 | Nc1nc(CC(=O)N[C@@H]2C(=O)N3C(C(=O)O)=C(Cl)CS[C@H]23)cs1 | 4.5 | 0.25 (≈ 0.667 µM) | 0.7 | 1.4 | – | – | – | – | – | 0.5 (≈ 1.33 µM) | 0.25 (≈ 0.667 µM) | – | – | –
5 | CC1(C)S[C@@H]2[C@H](NC(=O)COc3ccccc3)C(=O)N2[C@H]1C(=O)O [PENICILLIN V] | 11 | – | 3.9 | 1.1 | 0.46 | – | – | – | – | – | – | – | – | ED50 (Mus musculus [32]): 2.3 mg/kg
6 | Nc1nc(CC(=O)N[C@@H]2C(=O)N3C(C(=O)O)=C(Cl)CS[C@H]23)c(-c2ccccc2)s1 | – | > 128 | – | – | – | 0.03 (≈ 0.0665 µM) | – | > 128 | 0.03 (≈ 0.0665 µM) | – | 0.03 (≈ 0.0665 µM) | > 128 | > 128 | MIC (Haemophilus influenzae [33]): 16 µg/mL (≈ 35.5 µM); MIC (Haemophilus influenzae [34]): 16 µg/mL (≈ 35.5 µM)
